Only some compounds are listed: those with a hit (about 2.1% of all), similar ones and a draw of the others.
CCR6 antagonist: blocks CCL20-driven beta-arrestin recruitment at human CCR6; AID 493098; CHO-K1 CCR6 PathHunter beta-arrestin, luminescence, CCL20-stimulated; P51684; inhibition, % at 20 µM; 340,000 tested, 0.49% active;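 active means compounds whose inhibition of the agonist-driven luminescence signal at 20 µM reaches about 50%, limit read from the data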;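 further: cells stimulated with CCL20 at 14 nM final; plate controls were DMSO with CCL20 for no effect and DMSO without agonist for full effect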
m5-HT2A agonist: activates the mouse 5-HT2A serotonin receptor. P35363. CHO-K1 mHTR2A beta-arrestin complementation, luminescence; percent of 30 µM serotonin response. activation, % at 7.6 µM. 360,000 tested, 0.66% active;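 active means activation above a run cutoff, the mean activation of all tested compounds plus 3 SD, cut at about 14% in these data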;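 further: 0% = plate median of compound wells and 100% = 30 µM serotonin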
APJ antagonist: blocks the human apelin receptor APJ. P35414. CHO-K1 APJ beta-arrestin complementation, luminescence. inhibition, % at 20 µM. 330,000 tested, 0.32% active;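 active means inhibition above about 40% at 20 µM, limit read from the data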;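 further: cells challenged with 10 nM apelin-13 agonist together with compound; plate controls were apelin-13 plus DMSO wells for no effect and DMSO wells lacking apelin-13 for full effect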
APJ agonist: activates the human apelin receptor APJ. activation, % at 20 µM. AID 2520. 330,000 tested, 0.11% active. CHO-K1 APJ PathHunter beta-arrestin, luminescence; 0% DMSO wells, 100% apelin;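 active means activation more than six SD over the plate average, tested at 20 µM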;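 further: 0% = DMSO alone and 100% = apelin-13 at 10 nM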
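Assay system: engineered CHO-K1 APJ arrestin reporter cells; Amount: 1000 CHO-K1 reporter cells seeded per well; Dosing: one dose, 20 µM compound, 1% DMSO; Times: compound stimulation 90 min at 25 °C, detection 60 min; Measured by: luminescent beta-gal fragment complementation, chemiluminescent substrate; Read-out: APJ–arrestin association signal; Controls: DMSO vs Apelin-13 10 nM.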
CXCR6 block: blocks human CXCR6 beta-arrestin recruitment. 360,000 tested, 0.36% active. inhibition, % at 20 µM. O00574. AID 602244. CHO-K1 PathHunter CXCR6 beta-arrestin, luminescence; in the data active means inhibition above about 34%, passing the limit was not always enough;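 further: antagonist mode with CXCL16 agonist at 10 nM final; 0% = 10 nM CXCL16 with DMSO and 100% = unstimulated wells without agonist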
EBI2 antag: blocks human EBI2 receptor beta-arrestin signaling; inhibition, % at 5 µM; AID 651636; EBI2 beta-arrestin recruitment, luminescence, 7a,25-OHC stimulated; 360,000 tested, 0.81% active; in the data active means inhibition above about 38%;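 further: enzyme fragment complementation signal reports receptor beta-arrestin coupling in cells; 0% = agonist plus DMSO wells and 100% = wells without agonist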
Target sequence (P32249 whole entry, looked up, the tested form may be a part): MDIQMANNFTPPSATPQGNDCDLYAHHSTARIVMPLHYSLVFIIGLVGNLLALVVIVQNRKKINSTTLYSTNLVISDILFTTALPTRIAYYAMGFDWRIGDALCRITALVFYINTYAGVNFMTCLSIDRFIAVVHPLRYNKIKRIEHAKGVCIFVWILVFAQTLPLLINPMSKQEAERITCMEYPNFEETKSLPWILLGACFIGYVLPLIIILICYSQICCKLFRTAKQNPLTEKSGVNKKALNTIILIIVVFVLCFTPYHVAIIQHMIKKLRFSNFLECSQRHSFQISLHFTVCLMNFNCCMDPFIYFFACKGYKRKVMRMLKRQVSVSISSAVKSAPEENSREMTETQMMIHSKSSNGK
APJ ag confirm: confirmation of human APJ apelin receptor agonists | shares compounds with APJ agonist | CHO-K1 APJ PathHunter beta-arrestin, luminescence | activation, % at 20 µM | 310 tested, 10% active | AID 2764;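 active means activation above 40%, taking the highest of four retests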;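 further: plate controls were DMSO wells for no effect and apelin-13 at 10 nM for full effect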
Starred values were filed as active, the others as inactive; . = no result given.

SMILES	CCR6 antagonist	m5-HT2A agonist	APJ antagonist	APJ agonist	CXCR6 block	EBI2 antag	APJ ag confirm
CC(=O)Nc1ccc(NC(=O)COC(=O)c2ccc([N+](=O)[O-])o2)cc1	3	3	-22	12*	-24	-12	11
CC(C)C(=O)c1c(C(C)C)nn2ccccc12	10	-1	-2	5	0	8	.
CN(C)S(=O)(=O)c1ccc(NC(=O)CN2CCN(c3ccccn3)CC2)cc1	12	11	-19	-5	-1	8	.
O=C(c1ccc([N+](=O)[O-])o1)N1CCN(c2nc3c(Cl)cccc3s2)CC1	-6	7	-22	32*	-16	-12	7
CCOc1ccccc1NC(=O)c1ccc(C(=O)Nc2ccccc2OCC)nc1	-13	0	-3	0	-8	-21	.
CCOCCN(C(=O)c1ccccc1Cl)c1cccc(C)c1C	-5	5	14	-3	2	6	.
CCOc1cc([N+](=O)[O-])cc2c1C(=O)Nc1ccccc1O2	-10	-8	-20	14*	-8	-4	11
COc1ccc(CNC(=O)c2cccc3c(-c4cnn(C)c4)coc23)cc1OC	.	8	.	.	-9	0	.
Cc1ccc(C(=O)OCC(=O)Nc2cc(C(C)(C)C)nn2-c2ccccc2)c(O)c1	21	-4	15	-5	-4	7	.
Cc1cc(C)c2nc(C)cc(N/N=C/c3ccc(O)cc3)c2c1	8	-7	1	42*	5	-4	30
COc1ccc(/C=N/Nc2cc(C)nc3ccc(OC)cc23)c(OC)c1	10	-9	-14	61*	23	-12	64*
CCOc1cc2[nH]c(=S)n(CCN3CCCCC3CC)c(=O)c2cc1OCC (centres undefined)	3	0	4	78*	3	22	39
Cc1cc(NC(=O)CN2CC(C)OC(C)C2)n(-c2nc3ccccc3s2)n1 (centres undefined)	8	2	21	-1	4	18	.
Cc1ccc(NC(=O)CSc2ccccc2NC(=O)c2cccc(Cl)c2)cc1Cl	-1	1	-26	14*	-13	-6	11
COc1ccc(NC(=S)N2CCN(c3ccc4c(c3)C3CCN(C(=O)OCc5ccccc5)C4C3)CC2)c(OC)c1 (centres undefined)	.	14	.	.	-6	8	.
COc1ccc2[nH]c3c(c2c1)CCN1C(=O)N([C@@H](C)C(=O)NC2CCN(Cc4ccccc4)CC2)C(=O)[C@]31C	8	-7	8	18*	-5	-5	38
O=C(c1ccc(S(=O)(=O)Nc2ccccc2Cl)cc1)N1CCCC1	0	2	-3	-4	-4	-4	.
N/C(=N\OC(=O)c1ccc(Cl)c([N+](=O)[O-])c1)c1ccccn1	-18	0	-43	17*	-21	23	7
Cc1nc(SC(C)C(=O)NC2CCCCC2C)c2c(C)c(C)sc2n1 (centres undefined)	9	-1	10	0	5	-3	.
CCCSc1nc(O)c(C2OC(=O)c3c2ccc(OC)c3OC)c(=O)n1-c1ccccc1 (centres undefined)	10	-3	10	23*	6	6	39
Cc1c(C(=O)NC(=S)Nc2ccc(NC(=O)c3cccs3)cc2)cccc1[N+](=O)[O-]	58*	-3	21	-6	17	-4	.
COc1ccc(-c2c(C)nc(N)nc2-c2ccc(OCc3ccc(C)cc3)cc2O)cc1OC	8	-1	-7	1	20	37	.
O=C(Nc1ccccc1N1CCN(c2ccccc2)CC1)c1ccccc1	16	-4	-5	-4	0	2	.
C=CCC(C(=O)OC)(C(=O)OC)c1ccc([N+](=O)[O-])cc1[N+](=O)[O-]	2	2	-35	14*	1	-13	4
COc1ccccc1/C=N/NS(=O)(=O)c1ccccc1	4	2	11	-2	3	-5	.

Bioassay records as filed in PubChem BioAssay.
